Laboratory results from ChEMBL document CHEMBL1132636, “Phthalein derivatives as a new tool for selectivity in thymidylate synthase inhibition” (J Med Chem, 1999).
Values after ≈ are worked out from the molar mass of the structure shown.

Tests used:
[1] = Ratio of cytotoxic concentration to that of minimum inhibitory concentration against Streptococcus (CC50/MIC50).; format: functional
[2] = tested on: thymidylate synthase (Pneumocystis carinii)
[3] = tested on: thymidylate synthase (Cryptococcus neoformans)
Streptococcus [4] = experiment: In vitro minimum concentration for germicidal effect on Streptococcus.; format: functional
Staphylococcus aureus [5] = experiment: In vitro inhibition of Staphylococcus aureus growth.; format: functional
Summary of the method: (§1)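 Bacterial clinical isolates (S. aureus, group D Streptococcus) grown in nutrient broth pH 7.2, inoculum 10³ cells/tube, with serial dilutions of compound from a DMSO stock.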

[6] = tested on: thymidylate synthase (Lactobacillus casei)
MT4 = experiment: In vitro cytotoxicity against mock infected MT-4 cells.; format: functional; settings: Homo sapiens
Summary of the method: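 Uninfected MT-4 cells, 1 × 10⁴ per well in RPMI with 10% FCS, with serial compound dilutions from a DMSO stock. Incubated 4 days at 37 °C, run in parallel with the anti-HIV assay. Viable cells counted by MTT; reported as CC50.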

[7] = molecular target: Thymidylate synthase (Homo sapiens) (UniProt P04818)
Streptococcus [8] = experiment: In vitro inhibition of Streptococcus growth.; format: functional; summary of the method: as §1
Cryptococcus neoformans = experiment: In vitro inhibition of Cryptococcus neoformans growth.; format: functional
Summary of the method: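 Cr. neoformans in Sabouraud dextrose broth pH 5.7, 10³ blastospores or CFU/tube, serial compound dilutions, 37 °C, read after 5 days. MIC is the lowest concentration with no macroscopic growth. MGC is taken by subculturing negative tubes onto drug-free Sabouraud agar.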

Staphylococcus aureus [9] = experiment: In vitro evaluation for minimum germicidal effect on Staphylococcus aureus was determined; format: functional
[10] = molecular target: T1, Thymidylate synthase (Lactobacillus casei) (UniProt P00469); settings: Lacticaseibacillus casei
T1 sequence (whole entry): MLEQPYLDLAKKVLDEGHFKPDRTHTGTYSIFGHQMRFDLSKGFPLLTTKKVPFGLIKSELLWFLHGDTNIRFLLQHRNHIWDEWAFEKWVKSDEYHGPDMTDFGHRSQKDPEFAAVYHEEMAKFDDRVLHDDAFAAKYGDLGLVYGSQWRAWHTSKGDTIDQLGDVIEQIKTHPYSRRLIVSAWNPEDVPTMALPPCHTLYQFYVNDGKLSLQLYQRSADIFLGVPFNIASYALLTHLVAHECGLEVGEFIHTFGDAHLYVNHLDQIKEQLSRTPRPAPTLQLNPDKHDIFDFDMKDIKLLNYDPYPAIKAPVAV

[11] = molecular target: T1, Thymidylate synthase (Lactobacillus casei); experiment: Compound was evaluated for the percentage inhibition against Lactobacillus casei Thymidylate synthase (LcTS) at 27 uM; settings: Lacticaseibacillus casei
Summary of the method: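 Single concentration 27 µM, initial TS rates measured with and without inhibitor; IF = Vii/Vi. Purified L. casei TS, TES 50 mM pH 7.4 buffer with MgCl2, formaldehyde, EDTA, 2-mercaptoethanol; dUMP 120 µM, folate 60 µM, 20 °C. Read-out is absorbance rise at 340 nm. At least three determinations, each within 10% of the mean.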

Thymidylate synthase (Homo sapiens), sequence (P04818 2-313 limits assumed): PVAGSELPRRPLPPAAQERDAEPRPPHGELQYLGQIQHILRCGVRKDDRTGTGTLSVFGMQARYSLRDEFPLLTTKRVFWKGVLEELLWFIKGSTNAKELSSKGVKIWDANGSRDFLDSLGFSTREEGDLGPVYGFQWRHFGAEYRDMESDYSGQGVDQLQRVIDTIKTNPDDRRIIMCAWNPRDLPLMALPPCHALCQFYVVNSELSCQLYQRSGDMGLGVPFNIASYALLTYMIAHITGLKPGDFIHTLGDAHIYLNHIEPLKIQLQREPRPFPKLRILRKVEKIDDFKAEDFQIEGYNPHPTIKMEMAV

Row | SMILES | SI [1] | IF [2] | IF [3] | MGC (Streptococcus [4]) [µM] | MIC (Staphylococcus aureus [5]) [µM] | IF [6] | CC50 (MT4) [µM] | IF [7] | MIC (Streptococcus [8]) [µM] | MIC (Cryptococcus neoformans) [µM] | MGC (Staphylococcus aureus [9]) [µM] | IF [10] | inhibition [11] [%]
1 | O=C1OC(c2ccc(O)cc2)(c2ccc(O)cc2)c2ccc3c4c(ccc1c24)CC3 | 3.3 | 0.344 | 0.344 | 32 | 16 (≈ 6.31 µg/mL) | 0.409 | 53 | 0.475 | 16 (≈ 6.31 µg/mL) | > 53 | 32 |  | 
2 | O=C1OC(c2ccc(O)cc2)(c2ccc(O)cc2)c2cc3ccccc3cc21 | 2.3 | 0.459 | 0.215 | 34 | 17 (≈ 6.26 µg/mL) | 0.247 | 79 | 0.594 | 34 (≈ 12.5 µg/mL) | > 79 | 68 |  | 
3 | O=C1OC(c2ccc(O)cc2)(c2ccc(O)cc2)c2ccccc21 [PHENOLPHTHALEIN] |  |  |  | 58 | > 58 |  | 58 | 0.182 | 38 (≈ 12.1 µg/mL) | > 58 |  | 0.444 | 
4 | O=C1OC(c2ccc(O)c(Cl)c2)(c2ccc(O)c(Cl)c2)c2cccc3cccc1c23 |  |  |  | 3.5 | 7 (≈ 3.06 µg/mL) |  | 46 | 0.814 | 1.8 (≈ 0.787 µg/mL) | 9.37 (≈ 4.1 µg/mL) | 14 |  | 
5 | O=C1OC(c2ccc(O)c(F)c2)(c2ccc(O)c(F)c2)c2cc3ccccc3cc21 | 6.2 | 0.582 | 0.507 | 15 | 15 (≈ 6.07 µg/mL) | 0.298 | 94 | 0.521 | 15 (≈ 6.07 µg/mL) | > 94 | 30 |  | 
6 | O=C1OC(c2ccc(O)c(Cl)c2)(c2ccc(O)c(Cl)c2)c2ccc(Br)c3cccc1c23.O=C1OC(c2ccc(O)c(Cl)c2)(c2ccc(O)c(Cl)c2)c2cccc3c(Br)ccc1c23 | 49.6 |  |  | 3.1 | 3.1 | 0.36 | 154 | 1 | 3.1 | > 200 | 12.5 |  | 
7 | O=C1OC(c2ccc(O)c(Cl)c2)(c2ccc(O)c(Cl)c2)c2ccc(Cl)c3cccc1c23.O=C1OC(c2ccc(O)c(Cl)c2)(c2ccc(O)c(Cl)c2)c2cccc3c(Cl)ccc1c23 |  |  |  | 1.6 | 3 |  | 63 | 1 | 1.6 | 9.37 | 3 |  | 
8 | O=C1OC(c2ccc(O)c(F)c2)(c2ccc(O)c(F)c2)c2cccc3cccc1c23 |  |  |  | 25 | 25 (≈ 10.1 µg/mL) |  | 117 | 1 | 25 (≈ 10.1 µg/mL) | > 200 | 50 |  | 
9 | O=C1OC(c2ccc(O)c(Cl)c2)(c2ccc(O)c(Cl)c2)c2cc3ccccc3cc21 | 39.6 |  |  | 6.2 | 3.1 (≈ 1.36 µg/mL) | 0.093 | 120 | 0.103 | 3.1 (≈ 1.36 µg/mL) | > 200 | 6.2 |  | 
10 | O=C1OC(c2ccc(O)cc2)(c2ccc(O)cc2)c2cccc3cccc1c23 |  |  |  | 34 | 34 (≈ 12.5 µg/mL) |  | 41 | 0.272 | 17 (≈ 6.26 µg/mL) | > 41 | 41 |  | 
11 | O=C1OC(c2ccc(O)cc2)(c2ccc(O)c3ccccc23)c2ccccc21 (stereo not drawn) | 6.7 | 0.498 | 0.389 | 34 | 17 (≈ 6.26 µg/mL) | 0.529 | 54 | 0.172 | 8 (≈ 2.95 µg/mL) | > 54 | 54 |  | 
12 | COc1ccc(C2(c3ccc(OC)cc3)OC(=O)c3cccc4cccc2c34)cc1 |  | 0.749 | 0.836 |  | > 21 | 0.624 | 21 | 1 | > 21 | > 21 |  |  | 47
13 | O=C1OC(O)(c2ccc(O)c(Cl)c2)c2ccc([N+](=O)[O-])c3cccc1c23 (stereo not drawn) | 8.24 | 0.418 | < 0.04 | 8 | 4 (≈ 1.49 µg/mL) | 0.086 | 66 | 1 | 8 (≈ 2.97 µg/mL) | > 66 | 17 |  | 
14 | O=C1OC(c2ccc(O)cc2)(c2ccc(O)cc2)c2ccc(Br)c3cccc1c23.O=C1OC(c2ccc(O)cc2)(c2ccc(O)cc2)c2cccc3c(Br)ccc1c23 | 10.8 | 0.536 | 0.243 | 28 | 7 | 0.112 | 76 | 0.453 | 7 | 37.5 | 28 |  | 
15 | O=C1OC(O)(c2ccccc2O)c2cccc3cccc1c23 (stereo not drawn) | 1.5 | 0.151 | 0.576 | 263 | > 263 | 0.781 | 263 | 0.957 | 171 (≈ 50 µg/mL) | 18.7 (≈ 5.47 µg/mL) |  |  | 
16 | O=C1OC(c2ccc(O)cc2)(c2ccc(O)cc2)c2ccc([N+](=O)[O-])c3cccc1c23 |  |  |  |  | 15 (≈ 6.2 µg/mL) |  | 41 | 0.424 | > 41 | > 41 | 30 |  | 
17 | O=C1OC(c2ccc(O)cc2)(c2ccc(O)cc2)c2ccc(Cl)c3cccc1c23.O=C1OC(c2ccc(O)cc2)(c2ccc(O)cc2)c2cccc3c(Cl)ccc1c23 |  |  |  | 8 | 8 |  | 69 | 0.438 | 8 | > 69 | 16 |  | 
18 | O=C1OC(c2ccc(O)c(Cl)c2)(c2ccc(O)c(Cl)c2)c2ccccc21 | 2.4 | 0.725 | 0.704 | 32 | 32 (≈ 12.4 µg/mL) | 0.47 | 77 | 0.67 | 32 (≈ 12.4 µg/mL) | > 77 | 64 |  | 
19 | Cc1ccc(C(C)C)c(O)c1C1(O)OC(=O)c2cccc3cccc1c23 (stereo not drawn) |  |  |  | >89 | > 89 |  | 89 | 1 | 72 (≈ 25.1 µg/mL) | > 89 |  |  | 
